Experimental data taken from ChEMBL document CHEMBL4311940, “Design, Synthesis, and Biological Evaluation of 4-Methyl Quinazoline Derivatives as Anticancer Agents Simultaneously Targeting Phosphoinositide 3-Kinases and Histone Deacetylases” (J Med Chem, 2019).
Active and inactive are the calls of the source. The calls are words filed in the database; no cut-off is given here.

Legend:
HCT-116 [1] = experiment: Antiproliferative activity against human HCT116 cells after 96 hrs by MTT assay; assay type: functional, cell-based; conditions: HCT-116, 96 h
Histone deacetylase 1 = Histone deacetylase 1 (Homo sapiens, UniProt Q13547); experiment: Inhibition of recombinant C-terminal His/FLAG-tagged HDAC1 (unknown origin) expressed in baculovirus infected Sf9 insect cells using Ac-peptide as substrate preincubated for 15 mins followed by substrate addition and measured after 1 hr
Chain of Histone deacetylase 1 (Q13547 whole entry, canonical isoform): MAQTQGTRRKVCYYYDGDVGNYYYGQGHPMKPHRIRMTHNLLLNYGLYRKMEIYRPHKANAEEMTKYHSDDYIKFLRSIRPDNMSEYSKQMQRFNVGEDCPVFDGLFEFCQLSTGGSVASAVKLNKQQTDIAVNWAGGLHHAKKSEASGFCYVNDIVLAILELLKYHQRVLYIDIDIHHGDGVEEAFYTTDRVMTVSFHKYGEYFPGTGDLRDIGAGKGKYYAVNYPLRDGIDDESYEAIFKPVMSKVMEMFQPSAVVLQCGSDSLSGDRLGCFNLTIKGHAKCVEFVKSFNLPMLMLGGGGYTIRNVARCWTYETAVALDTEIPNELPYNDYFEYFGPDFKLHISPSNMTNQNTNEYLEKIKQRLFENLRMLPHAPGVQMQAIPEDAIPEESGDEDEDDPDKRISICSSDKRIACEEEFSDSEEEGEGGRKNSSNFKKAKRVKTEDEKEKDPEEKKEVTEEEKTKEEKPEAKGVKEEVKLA

[2] = molecular target: Phosphatidylinositol 4,5-bisphosphate 3-kinase catalytic subunit alpha isoform (Homo sapiens, UniProt P42336); experiment: Inhibition of recombinant human PI3Kalpha using PIP2 as substrate incubated for 1 hr by kinase-glo assay
Chain of Phosphatidylinositol 4,5-bisphosphate 3-kinase catalytic subunit alpha isoform (P42336 whole entry, canonical isoform): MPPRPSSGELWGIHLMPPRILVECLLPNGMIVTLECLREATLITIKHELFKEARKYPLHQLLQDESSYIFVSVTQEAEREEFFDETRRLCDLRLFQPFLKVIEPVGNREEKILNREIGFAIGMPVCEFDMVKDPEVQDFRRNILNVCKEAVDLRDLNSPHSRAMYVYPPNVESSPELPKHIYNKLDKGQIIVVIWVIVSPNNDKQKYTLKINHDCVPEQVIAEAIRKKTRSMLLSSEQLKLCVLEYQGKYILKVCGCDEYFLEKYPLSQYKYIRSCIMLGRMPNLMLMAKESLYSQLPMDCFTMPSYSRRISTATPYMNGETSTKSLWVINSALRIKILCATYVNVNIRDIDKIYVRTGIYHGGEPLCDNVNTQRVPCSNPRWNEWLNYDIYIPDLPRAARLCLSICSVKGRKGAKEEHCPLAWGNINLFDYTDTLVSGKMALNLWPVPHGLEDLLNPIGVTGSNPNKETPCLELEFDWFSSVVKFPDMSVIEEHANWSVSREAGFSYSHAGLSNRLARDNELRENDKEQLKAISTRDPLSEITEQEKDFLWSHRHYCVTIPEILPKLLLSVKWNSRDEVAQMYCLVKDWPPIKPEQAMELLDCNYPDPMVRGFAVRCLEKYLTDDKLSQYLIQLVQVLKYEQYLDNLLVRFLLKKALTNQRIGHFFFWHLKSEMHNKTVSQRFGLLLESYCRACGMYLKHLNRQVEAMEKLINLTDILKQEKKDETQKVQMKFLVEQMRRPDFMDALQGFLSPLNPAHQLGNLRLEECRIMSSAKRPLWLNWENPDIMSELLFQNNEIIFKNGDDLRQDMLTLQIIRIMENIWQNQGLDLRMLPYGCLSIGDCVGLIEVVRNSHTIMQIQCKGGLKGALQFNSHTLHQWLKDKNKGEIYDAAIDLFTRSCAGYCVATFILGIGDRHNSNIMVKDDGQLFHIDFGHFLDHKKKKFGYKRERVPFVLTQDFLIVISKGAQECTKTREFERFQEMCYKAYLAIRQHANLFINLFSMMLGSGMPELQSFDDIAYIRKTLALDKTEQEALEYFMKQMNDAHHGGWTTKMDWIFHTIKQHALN

HCT-116 [3] = experiment: Induction of apoptosis in human HCT116 cells assessed as live cells at 500 nM after 48 hrs by Annexin V-FITC/propidium iodide staining-based flow cytometric analysis (reference value: 89.6%); assay type: functional
HCT-116 [4] = experiment: Induction of apoptosis in human HCT116 cells assessed as early apoptotic cells at 500 nM after 48 hrs by Annexin V-FITC/propidium iodide staining-based flow cytometric analysis (reference value: 1.33%); assay type: functional
HCT-116 [5] = experiment: Induction of apoptosis in human HCT116 cells assessed as late apoptotic cells at 500 nM after 48 hrs by Annexin V-FITC/propidium iodide staining-based flow cytometric analysis (reference value: 3.87%); assay type: functional
HCT-116 [6] = experiment: Induction of apoptosis in human HCT116 cells assessed as necrotic cells at 500 nM after 48 hrs by Annexin V-FITC/propidium iodide staining-based flow cytometric analysis (reference value: 5.23%); assay type: functional
HCT-116 [7] = experiment: Induction of cell cycle arrest in human HCT116 cells assessed as accumulation at G2/M phase at 500 nM after 24 hrs by propidium iodide/RNase staining-based FACS analysis; assay type: functional
Outline: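 HCT116 cells cultured overnight in 6-well plates, exposed to compound at various concentrations for 24 h; FxCycle PI/RNase staining and flow cytometry for cell cycle phase distribution.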

K562 = experiment: Antiproliferative activity against human K562 cells after 96 hrs by MTT assay; assay type: functional, cell-based; conditions: K562, 96 h
MCF7 = experiment: Antiproliferative activity against human MCF7 cells after 96 hrs by MTT assay; assay type: functional, cell-based; conditions: MCF7, 96 h
MDA-MB-453 = experiment: Antiproliferative activity against human MDA-MB-453 cells after 96 hrs by MTT assay; assay type: functional, cell-based; conditions: MDA-MB-453, 96 h
HCT-8 = experiment: Antiproliferative activity against human HCT8 cells after 96 hrs by MTT assay; assay type: functional, cell-based; conditions: HCT-8, 96 h
U-87 MG = experiment: Antiproliferative activity against human U87 cells after 96 hrs by MTT assay; assay type: functional, cell-based, U-87MG ATCC
NCI-H460 = experiment: Antiproliferative activity against human NCI-H460 cells after 96 hrs by MTT assay; assay type: functional, cell-based; conditions: NCI-H460, 96 h
NCI-H1299 = experiment: Antiproliferative activity against human NCI-H1299 cells after 96 hrs by MTT assay; assay type: functional, cell-based; conditions: NCI-H1299, 96 h
Capan-2 = experiment: Antiproliferative activity against human Capan2 cells after 96 hrs by MTT assay; assay type: functional, cell-based; conditions: Capan-2, 96 h
SW1990 = experiment: Antiproliferative activity against human SW1990 cells after 96 hrs by MTT assay; assay type: functional, cell-based; conditions: SW1990, 96 h
DU-145 = experiment: Antiproliferative activity against human DU145 cells after 96 hrs by MTT assay; assay type: functional, cell-based; conditions: DU-145, 96 h
HGC-27 = experiment: Antiproliferative activity against human HGC27 cells after 96 hrs by MTT assay; assay type: functional, cell-based; conditions: HGC-27, 96 h
HepG2 = experiment: Antiproliferative activity against human HepG2 cells after 96 hrs by MTT assay; assay type: functional, cell-based; conditions: HepG2, 96 h
Huh-7 = experiment: Antiproliferative activity against human HuH7 cells after 96 hrs by MTT assay; assay type: functional, cell-based; conditions: Huh-7, 96 h
Bel-7402 = experiment: Antiproliferative activity against human Bel7402 cells after 96 hrs by MTT assay; assay type: functional, cell-based; conditions: Bel-7402, 96 h

SMILES	IC50 (HCT-116 [1])	IC50 (Histone deacetylase 1)	IC50 [2]	also measured
COc1ncc(-c2cc(OCCCN(C)c3ncc(C(=O)NO)cn3)c3ncnc(C)c3c2)cc1NS(=O)(=O)c1ccc(F)cc1F	2900 nM	11 nM	1.1 nM	
O=C(CCCCCCC(=O)Nc1ccccc1)NO [VORINOSTAT]				Activity (HCT-116 [3]): 87.7%; Activity (HCT-116 [4]): 2.72%; Activity (HCT-116 [5]): 5.21%; Activity (HCT-116 [6]): 4.33%; Activity (HCT-116 [7]): Active
COc1ncc(-c2cc(OCCCCC(=O)NO)c3ncnc(C)c3c2)cc1NS(=O)(=O)c1ccc(F)cc1F	350 nM	303 nM	0.6 nM	
COc1ncc(-c2cc(OCCN(C)c3ncc(C(=O)NO)cn3)c3ncnc(C)c3c2)cc1NS(=O)(=O)c1ccc(F)cc1F	530 nM	1.7 nM	1.8 nM	
COc1ccc(-c2nc(N3CCOCC3)c3sc(CN(C)c4ncc(C(=O)NO)cn4)cc3n2)cn1 [FIMEPINOSTAT]	5 nM			IC50 (K562): 280 nM; IC50 (MCF7): 41 nM; IC50 (MDA-MB-453): 9 nM; IC50 (HCT-8): 5 nM; IC50 (U-87 MG): 7 nM; IC50 (NCI-H460): 150 nM; IC50 (NCI-H1299): 25 nM; IC50 (Capan-2): 7 nM; IC50 (SW1990): 180 nM; IC50 (DU-145): 560 nM; IC50 (HGC-27): 41 nM; IC50 (HepG2): 15 nM; IC50 (Huh-7): 560 nM; IC50 (Bel-7402): 13 nM
COc1ncc(-c2cc(OCCCCCCCC(=O)NO)c3ncnc(C)c3c2)cc1NS(=O)(=O)c1ccc(F)cc1F	1500 nM	1.8 nM	0.63 nM	
COc1ncc(-c2cc(OCCN(C)c3ncc(C(=O)NO)cn3)c3ncnc(C)c3c2)cc1F	30 nM	1.3 nM	73 nM	
COc1ncc(-c2cc(OCCCCCCC(=O)NO)c3ncnc(C)c3c2)cc1NS(=O)(=O)c1ccc(F)cc1F	7200 nM	6.3 nM	0.69 nM	
CCN(CCOc1cc(-c2cnc(OC)c(F)c2)cc2c(C)ncnc12)c1ncc(C(=O)NO)cn1	39 nM	2.6 nM	72 nM	
COc1ncc(-c2cc(OCCCCN(C)c3ncc(C(=O)NO)cn3)c3ncnc(C)c3c2)cc1F	250 nM	3.3 nM	48 nM	
COc1ncc(-c2cc(OCCCN(C)c3ncc(C(=O)NO)cn3)c3ncnc(C)c3c2)cc1F	82 nM	2.4 nM	94 nM	
COc1ncc(-c2cc(OCCCCNc3ncc(C(=O)NO)cn3)c3ncnc(C)c3c2)cc1F	9300 nM	11 nM	41 nM	
COc1ncc(-c2cc(OCCCCCCCCC(=O)NO)c3ncnc(C)c3c2)cc1NS(=O)(=O)c1ccc(F)cc1F	4000 nM	8.9 nM	0.9 nM	
COc1ncc(-c2cc(OCCN(c3ncc(C(=O)NO)cn3)C(C)C)c3ncnc(C)c3c2)cc1F	96 nM	2 nM	43 nM	
COc1ncc(-c2cc(OCCCCCC(=O)NO)c3ncnc(C)c3c2)cc1NS(=O)(=O)c1ccc(F)cc1F	540 nM	39 nM	0.66 nM	
COc1ncc(-c2cc(OCCCNc3ncc(C(=O)NO)cn3)c3ncnc(C)c3c2)cc1F	2100 nM	4 nM	43 nM	

Further lines, with some results ahead:

IC50 (HCT-116 [1])	IC50 (Histone deacetylase 1)	IC50 [2]	SMILES	also measured
11000 nM	4.9 nM	4 nM	COc1ncc(-c2cc(OCCCCCCCCC(=O)NO)c3ncnc(C)c3c2)cc1NS(C)(=O)=O	
> 10000 nM	91 nM	73 nM	COc1ccc(-c2cc(OCCCC(=O)NO)c3ncnc(C)c3c2)cn1	
39 nM	1.6 nM	82 nM	COc1ccc(-c2cc(OCCN(c3ncc(C(=O)NO)cn3)C(C)C)c3ncnc(C)c3c2)cn1	
37000 nM	1.3 nM	2.3 nM	COc1ncc(-c2cc(OCCCCCCC(=O)NO)c3ncnc(C)c3c2)cc1NS(C)(=O)=O	
1400 nM	84 nM	51 nM	COc1ccc(-c2cc(OCCCCC(=O)NO)c3ncnc(C)c3c2)cn1	
22 nM	2.1 nM	195 nM	CCN(CCOc1cc(-c2ccc(OC)nc2)cc2c(C)ncnc12)c1ncc(C(=O)NO)cn1	
1200 nM	37 nM	30 nM	COc1ncc(-c2cc(OCCCCCC(=O)NO)c3ncnc(C)c3c2)cc1F	
1400 nM	3.3 nM	54 nM	COc1ncc(-c2cc(OCCCCCCCC(=O)NO)c3ncnc(C)c3c2)cc1F	
4600 nM	5.3 nM	43 nM	COc1ncc(-c2cc(OCCNc3ncc(C(=O)NO)cn3)c3ncnc(C)c3c2)cc1F	
540 nM	30 nM	58 nM	COc1ccc(-c2cc(OCCCCCC(=O)NO)c3ncnc(C)c3c2)cn1	
> 10000 nM	42 nM	5.1 nM	COc1ncc(-c2cc(OCCCCCC(=O)NO)c3ncnc(C)c3c2)cc1NS(C)(=O)=O	
760 nM	3 nM	162 nM	COc1ccc(-c2cc(OCCCCCCCCC(=O)NO)c3ncnc(C)c3c2)cn1	
> 10000 nM	37 nM	1.3 nM	COc1ncc(-c2cc(OCCCC(=O)NO)c3ncnc(C)c3c2)cc1NS(=O)(=O)c1ccc(F)cc1F	
3400 nM	2.1 nM	3.9 nM	COc1ncc(-c2cc(OCCCCCCCC(=O)NO)c3ncnc(C)c3c2)cc1NS(C)(=O)=O	
> 10000 nM	166 nM	68 nM	COc1ccc(-c2cc(OCC(=O)NO)c3ncnc(C)c3c2)cn1	
800 nM	3.7 nM	143 nM	COc1ccc(-c2cc(OCCCCCCCC(=O)NO)c3ncnc(C)c3c2)cn1	
580 nM	2.2 nM	116 nM	COc1ncc(-c2cc(OCCCCCCCCC(=O)NO)c3ncnc(C)c3c2)cc1F	
100 nM	2.5 nM	213 nM	COc1ccc(-c2cc(OCCCN(C)c3ncc(C(=O)NO)cn3)c3ncnc(C)c3c2)cn1	
